Test results as given in ChEMBL document CHEMBL4219092, “Design and synthesis of 1-(1-benzothiophen-7-yl)-1H-pyrazole, a novel series of G protein-coupled receptor 52 (GPR52) agonists” (Bioorg Med Chem, 2018).
Converted amounts (≈) assume the structure as drawn. The source made the active and inactive calls. No cut-off for these calls is given here.

Legend:
[1] = biological target: T1, G-protein coupled receptor 52 (Homo sapiens, UniProt Q9Y2T5); assay: Agonist activity at human GPR52 expressed in CHO cells assessed as increase in cAMP level after 30 mins by AlphaScreen assay; assay type: functional, cell-based
Method in brief: (§1)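 CHO cells stably expressing human GPR52 (10,000 cells) were incubated with compound for 30 min at 37°C in HBSS with 5 mM HEPES pH 7.6, 0.5% BSA, 100 μM IBMX and 100 μM Ro20-1724. Anti-cAMP acceptor beads and biotinylated cAMP donor beads were then added, with overnight incubation at room temperature, and AlphaScreen was read. EC50 comes from mean curves (n=2-4) relative to the 50% response of 1 μM of a benzofuran reference agonist. Emax is expressed relative to that reference.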

[2] = Aqueous solubility of the compound at pH 6.8 by HPLC analysis; assay type: physicochemical
Method in brief: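 Compound from DMSO stock was added to aqueous buffer at pH 6.8 (JP 15th edition second disintegration fluid) and incubated. Precipitate was removed by filter-plate filtration, and the dissolved compound in the filtrate was quantified by HPLC.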

[3] = biological target: T1, G-protein coupled receptor 52; assay: Agonist activity at human GPR52 expressed in CHO cells assessed as increase in cAMP level after 30 mins by AlphaScreen assay relative to N-(2-hydroxyethyl)-3-[2-[3-(trifluoromethyl)benzyl]-1-benzofuran-4-yl]benzamide; assay type: functional, cell-based; method in brief: as §1
[4] = test system: Mus musculus; assay: Reversal of methamphetamine-induced hyperlocomotion in ICR mouse at 0.3 mg/kg, po pretreated 60 mins post habituation followed by methamphetamine injection after 60 mins measured for 150 mins; assay type: functional, organism-based
Method in brief: (§2)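 Male ICR mice (7-8 weeks) were placed individually in locomotor monitors and habituated for 60 min. Drug was then given p.o. (test agent 10 or 30 mg/kg; haloperidol 0.3 mg/kg). Methamphetamine 2 mg/kg s.c. was injected 60 min later, and activity counts were recorded for 150 min after drug dosing. Data are mean ± S.E.M., n=6-7 per group, analysed by Williams' test against vehicle+MAP.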

[5] = Cmax in ICR mouse at 0.1 mg/kg, iv and 1 mg/kg, po administered as cassette dose by LC-MS/MS analysis; assay type: ADME, organism-based; conditions: in vivo
Method in brief: (§3)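 Male ICR mice (n=3), cassette dosing at 0.1 mg/kg i.v. or 1 mg/kg p.o. Blood was collected and centrifuged to plasma. Plasma was deproteinized and centrifuged, and the supernatant was analysed by LC/MS/MS. AUC covers 0 to 8 h. Values are averages of 3 mice.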

[6] = Tmax in ICR mouse at 0.1 mg/kg, iv and 1 mg/kg, po administered as cassette dose by LC-MS/MS analysis; assay type: ADME, organism-based; conditions: in vivo; method in brief: as §3
[7] = AUC (0 to 8 hrs) in ICR mouse at 1 mg/kg, po administered as cassette dose by LC-MS/MS analysis; assay type: ADME, organism-based; set-up: time < 8 hr, dose 1 mg/kg, route oral; conditions: in vivo; method in brief: as §3
[8] = Total clearance in ICR mouse at 0.1 mg/kg, iv and 1 mg/kg, po administered as cassette dose by LC-MS/MS analysis; assay type: ADME, organism-based; conditions: in vivo; method in brief: as §3
[9] = Oral bioavailability in ICR mouse at 1 mg/kg administered as cassette dose by LC-MS/MS analysis; assay type: ADME, organism-based; conditions: in vivo; method in brief: as §3
[10] = test system: MDR; assay: Substrate activity at MDR (unknown origin) assessed as efflux ratio; assay type: ADME; conditions: human, not told
[11] = Protein binding in mouse plasma at 1 uM; assay type: ADME, cell-free; conditions: read-out: PPB (converted)
[12] = test system: Mus musculus; assay: Reversal of methamphetamine-induced hyperlocomotion in po dosed ICR mouse pretreated 60 mins post habituation followed by methamphetamine injection after 60 mins measured for 150 mins; assay type: functional, organism-based; method in brief: as §2
[13] = test system: Mus musculus; assay: Toxicity in ICR mouse assessed as sedation at 10 and 30 mg/kg, po measured over 60 mins; assay type: organism-based; conditions: in vivo, 1 h
[14] = test system: Mus musculus; assay: Toxicity in ICR mouse assessed as general malaise at 10 and 30 mg/kg, po measured over 60 mins; assay type: organism-based; conditions: in vivo, 1 h

T1 sequence (Q9Y2T5 whole entry): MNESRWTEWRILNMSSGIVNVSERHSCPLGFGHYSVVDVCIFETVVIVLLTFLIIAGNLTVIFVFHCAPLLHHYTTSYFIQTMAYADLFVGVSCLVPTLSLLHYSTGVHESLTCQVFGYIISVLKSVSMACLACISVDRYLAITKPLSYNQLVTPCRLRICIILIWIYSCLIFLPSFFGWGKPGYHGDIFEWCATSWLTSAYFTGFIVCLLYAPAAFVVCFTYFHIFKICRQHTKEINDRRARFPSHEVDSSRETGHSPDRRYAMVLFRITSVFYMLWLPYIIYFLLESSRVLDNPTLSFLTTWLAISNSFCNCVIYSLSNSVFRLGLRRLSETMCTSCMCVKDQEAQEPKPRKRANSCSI

EC50 [1] [µM] | solubility [2] [µg/mL] | Emax [3] [%] | Structure (SMILES) | further results
0.0052 | < 0.1 | 102 | Cc1nn(-c2cccc3cc(Cc4cccc(C(F)(F)F)c4)sc23)cc1C(=O)NCCO | –
0.087 | < 0.09 | 73 | O=C(NCCO)c1cnn(-c2cccc3cc(Cc4cccc(C(F)(F)F)c4)sc23)c1 | –
– | – | – | O=C(CCCN1CCC(O)(c2ccc(Cl)cc2)CC1)c1ccc(F)cc1 | Activity [4]: Active
0.017 | 2.9 (≈ 5.95 µM) | 104 | COCCNC(=O)c1c(C)nn(-c2cccc3cc(Cc4cccc(C(F)(F)F)c4)sc23)c1C | –
0.021 | 21 (≈ 42.9 µM) | 103 | Cc1nn(-c2cccc3cc(Cc4cccc(C(F)(F)F)c4)sc23)c(CO)c1C(=O)NCCO | Cmax [5]: 0.083 µg/mL; Tmax [6]: 1.7 h; AUC(0-t) at 8 h [7]: 0.406 µg·h/mL; clearance [8]: 0.747 L/h/kg; bioavailability [9]: 29.9%; efflux ratio [10]: 1.7; fraction unbound at 1 µM [11]: 0.02; Activity [12]: Dose-dependent effect; Activity [13]: Non-Toxic; Activity [14]: Non-Toxic
0.015 | 12 (≈ 25.3 µM) | 110 | Cc1nn(-c2cccc3cc(Cc4cccc(C(F)(F)F)c4)sc23)c(C)c1C(=O)NCCO | –
0.045 | < 0.08 | 110 | Cn1nc(-c2cccc3cc(Cc4cccc(C(F)(F)F)c4)sc23)cc1C(=O)NCCO | –
0.146 | 18 (≈ 36.8 µM) | 96 | Cc1c(C(=O)NCCO)c(CO)nn1-c1cccc2cc(Cc3cccc(C(F)(F)F)c3)sc12 | –
0.062 | 1.3 (≈ 2.75 µM) | 84 | COCCNC(=O)c1cnn(-c2cccc3cc(Cc4cccc(C(F)(F)F)c4)sc23)c1C | –
0.062 | < 0.08 | 81 | COCCNC(=O)c1cnn(-c2cccc3cc(Cc4cccc(C(F)(F)F)c4)sc23)c1 | –
0.0096 | < 0.1 | 89 | COCCNC(=O)c1cn(-c2cccc3cc(Cc4cccc(C(F)(F)F)c4)sc23)nc1C | –
